Screens as filed in PubChem BioAssay.
NF-kB expr up = activators of NF-kB expression in neurons, primary screen, cell-based, HTS; AID 1239, 2008; 190,000 tested, 1.6% active; fold change at 12.5 µM; human neuronal cells, NF-kB reporter expression; active compounds read high; in the data active means fold change above about 3.3
Pf gamet viab = late stage P. falciparum gametocyte viability inhibitors, primary screen, ATP luminescence, HTS | AID 743093, 2013 | P. falciparum stage V gametocytes, 24 h | 150,000 tested, 0.065% active | inhibition, % at 10.9 µM;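 active means inhibition above the mean plus 3 SD of compounds within the control limits, set per campaign, cut at about 38% in these data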;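 further: 0% = DMSO wells and 100% = medium only without gametocytes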
STAT1 act = STAT1 signaling activators, primary screen, cell-based, HTS, luciferase reporter. 200,000 tested, 2.6% active. activation (% of control), % at 5.5 µM. AID 932, 2007. NIH 3T3 STAT1-luciferase reporter, IFN-gamma, luminescence; 100% = IFN-gamma alone, no compound;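 active means activation above the screen-wide mean activation plus 3 SD, cut at about 130% in these data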;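 further: raw ratio to IFN-gamma control signal so 100% means no change and 0% no light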
FLuc act counter = FLuc activators, initial screening, artefact control for FLuc-dependent activation tests, biochemical, ATPlite luminescence. ATPlite luciferase biochemical, 10 min; 0 = ATP-free wells, 1 = DMSO control. AID 1027, 2008. Luciferin 4-monooxygenase (Photinus pyralis), P08659. activation factor at 10 µM. 200,000 tested, under 10 active;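 active means luciferase activation factor, scaled between plate controls, of at least 2 with compound at 10 µM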
Target sequence (P08659 whole entry, looked up): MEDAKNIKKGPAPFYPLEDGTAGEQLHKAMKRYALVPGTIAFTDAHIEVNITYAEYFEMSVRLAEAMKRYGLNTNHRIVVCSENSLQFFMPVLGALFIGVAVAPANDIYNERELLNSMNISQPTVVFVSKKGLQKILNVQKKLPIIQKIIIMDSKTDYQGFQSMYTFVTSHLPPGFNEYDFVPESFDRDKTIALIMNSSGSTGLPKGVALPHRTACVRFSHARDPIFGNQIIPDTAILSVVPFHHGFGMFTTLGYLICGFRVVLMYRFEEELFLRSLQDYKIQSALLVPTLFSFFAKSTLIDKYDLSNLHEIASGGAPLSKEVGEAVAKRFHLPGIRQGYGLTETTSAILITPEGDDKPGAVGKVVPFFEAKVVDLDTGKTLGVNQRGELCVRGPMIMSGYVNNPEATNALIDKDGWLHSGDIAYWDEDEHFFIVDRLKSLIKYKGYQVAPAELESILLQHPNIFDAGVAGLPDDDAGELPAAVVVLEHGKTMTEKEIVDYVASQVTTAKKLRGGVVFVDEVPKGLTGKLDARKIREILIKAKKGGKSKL
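Assay system: Luciferase/luciferin detection reagent, cell-free biochemical luciferase assay / Also added: ATP substrate / Schedule: 10 min at ambient temperature / Measured by: luminescence measurement of luciferase light output / Benchmarks: low control with PBS replacing ATP, high control enzyme plus ATP without compound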
APP 5'UTR act = activators of APP 5'UTR luciferase reporter, primary screen, SH-SY5Y cells | 190,000 tested, 1% active | AID 1276, 2008 | SH-SY5Y APP 5'UTR luciferase reporter, luminescence; zero percent = DMSO vehicle wells | activation, % at 2 µM;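 active means activation above a set limit, based on mean plus 3 SD of controls, cut at about 140% in these data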
FLuc inhib CS = firefly luciferase enzyme inhibitors, primary screen, artefact control for luciferase-based inhibitor screens, biochemical, luminescence, ATPLite; 10 min; inhibition, % at 10 µM; 200,000 tested, 1.5% active;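 active means inhibition above about 50% when tested at 10 µM, limit read from the data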
An asterisk follows results filed as active; x = not tested or not shown. In the library only some 3.5% were active in any assay of this set; here they are far more common.

SMILES	NF-kB expr up	Pf gamet viab	STAT1 act	FLuc act counter	APP 5'UTR act	FLuc inhib CS
CN(CC(=O)Nc1ccccc1Br)Cc1nc2ccccc2c(=O)[nH]1	0.92	12	101	1.1	-2	-10
Cc1ccc(C(=O)c2cc([N+](=O)[O-])ccc2N2CCOCC2)c(C)c1	5.4*	x	105	1	-94	-5
O=C(/C=C/N1CCOCC1)c1cc2ccccc2o1	2	-14	127	0.6	27	41
Cc1cccnc1Sc1c([N+](=O)[O-])ncn1C	1.1	6	107	1	2	-3
CCOc1ncccc1C(=O)OCc1ccc(C(=O)OC)cc1	1.7	-19	130*	0.9	-10	6
COc1ccc(NC(=O)Nc2cccnc2)cc1	1.6	-1	111	0.4	4	58*
O=C(NCCNS(=O)(=O)c1cccc(C(F)(F)F)c1)c1cc(OCC(F)(F)F)ccc1OCC(F)(F)F	1.1	-5	101	1.1	13	-6
Nc1nc2ccccc2n1C(=O)c1ccc(F)cc1	3.2	11	81	0.1	188*	91*
Nc1ccc(N2CCN(c3ccc(F)cc3)CC2)cc1	3	-26	96	1.1	-10	-8
CCCCOc1ncnc2c1[nH]c1ccc(OC)cc12	4.4*	x	137*	0.9	69	11
COc1ccc(-c2cc(N3C(=O)Nc4ccccc4N3O)n[nH]2)cc1	0.97	1	101	0.7	14	33
CN(C)c1ccc(NC(=O)c2ccc3nsnc3c2)cc1	2.6	-44	144*	0.6	18	37
CCCCCCCCn1cnc2c(N)c(C)c(C)cc21	4.5*	x	112	1	-6	-2
Fc1ccccc1-c1nc(-c2ccc(-c3nn[nH]n3)cc2)no1	x	2	x	x	x	x
O=C(N/N=C1/CC2C=CCC12)c1ccco1 (configuration not stated)	1.7	2	134*	1	44	0
Cc1ccc(CNc2ncnc3c2cnn3-c2ccccc2)cc1	1.2	12	107	1	1	0
CN(c1ccc(C(=O)Nc2ccc3c(c2)OCCO3)cc1)S(C)(=O)=O	2.6	x	127	0.4	104	56*
O=C(Nc1ccccc1)OCCOc1ccccc1	4.5*	x	132*	1	88	0
O=C(N/N=C/c1cccc([N+](=O)[O-])c1)c1cccs1	1.5	-8	117	0.7	43	34
Cc1cc(Cl)cc(Cl)c1OCCN1CCCC1	x	-10	x	x	x	x
Cc1nn(-c2nc3ccccc3s2)c(N)c1Sc1ccc(F)cc1	1.2	x	138*	1	32	1
COc1ccc(C(=O)Nc2cccc3c2CCCC3)c(OC)c1	x	8	x	x	x	x
Cc1c(C(=O)O)cccc1-c1ccc(/C=C2\SC(=O)NC2=O)o1	x	11	x	x	x	x
O=C(Nc1cnc2ccccn2c1=O)c1ccc(F)cc1	2	x	125	1	51	4
N#C/C(=N\Nc1cccc(F)c1)C(=N)N1CCCCCC1	5.2*	x	145*	0.4	150*	62*
SMILES	NF-kB expr up	Pf gamet viab	STAT1 act	FLuc act counter	APP 5'UTR act	FLuc inhib CS
CCCc1cc(C(=O)Nc2nccs2)cs1	6.7*	4	130*	0.4	152*	61*
CC(=O)c1ccc(/C=C/c2nc3ccccc3n2C)o1	x	-3	x	x	x	x
Clc1nc(CN2CCCCC2)nc2sc3c(c12)CCCC3	3.6*	16	105	1.1	10	-7
Clc1nn2cnnc2c2ccccc12	0.88	-15	83	1.1	10	-10
O=c1[nH]c(CSc2ccccn2)nc2c1cnn2-c1ccccc1	1.4	x	111	1	22	-2
O=c1c(Cl)c(N2CCCCC2)cnn1-c1nc2ccccc2[nH]1	0.44	-8	35	0	97	97*
Cc1ccc2c(c1)/C(=N/N1C(=O)c3ccccc3C1=O)C(=O)N2	0.98	2	102	1	-5	-4
N=c1c(C(=O)NCc2ccccc2)cc2c(=O)n3ccccc3nc2n1Cc1ccco1	12*	x	99	1.1	16	-6
CCCCC(=O)OCC(=O)c1ccc(OCC)cc1	1.3	x	95	0.5	34	53*
Cc1cccc(NC(=O)c2ccc(COc3ccc4ccccc4c3)o2)n1	2.3	-14	145*	1.1	21	-5
Cc1cnc(NC(=O)CSc2nnc(COc3ccccc3)o2)s1	x	-9	x	x	x	x
c1ccc(-c2nnc3ccc(N4CCC5(CC4)OCCO5)nn23)cc1	3.6*	x	109	1.1	10	-6
COc1ccc(-c2cc(-c3ccccc3O)[nH]n2)cc1OC	6.8*	-13	109	0.7	194*	28
Cc1[nH]n(-c2nc(-c3ccc(Cl)cc3)cs2)c(=O)c1N=Nc1ccc(O)cc1	0.87	-26	82	0.9	-54	8
COc1cccc(Nc2nc(-c3ccc(O)cc3)cs2)c1	3.9*	-20	120	1	34	0
COc1ccc(-c2[nH]ncc2N=Nc2cc(C)cc(C)c2)cc1	1.1	-6	104	1	-3	-3
CCc1cc2cc(C)ccc2nc1SCC(=O)Nc1cc(C)on1	3.3*	x	103	1	6	-1
O=C1[C@H]2[C@@H](C3CC3)N3C(=O)CN(Cc4ccccn4)C(=O)[C@@]3(Cc3ccccc3)[C@H]2C(=O)N1c1ccccc1	x	5	x	x	x	x
CC(C)Cc1nc2n[nH]c(N)c2c2c1CCC2	0.95	2	96	1.1	9	-7
CC(C)N=C1NN=C(c2cccs2)CS1	3.5*	x	134*	0.7	103	31
COc1cccc(-c2nnc(SCC(=O)Nc3ccc(S(N)(=O)=O)cc3)n2C)c1	0.93	x	97	1.1	4	-10
CCC(C)[C@H]1CNCCN1CCC12CC3CC(CC(C3)C1)C2 (some centres not stated)	x	-4	x	x	x	x
COc1ccccc1NC(=O)c1csc2c1CCC(C)C2 (configuration not stated)	1.5	9	100	0.9	-3	10
CCOC(=O)c1c(C)[nH]c(N=Nc2ccc(OC)cc2)c1C	x	-2	x	x	x	x
CC(C)c1ccc(OCc2nc(-c3ccccn3)no2)c(Br)c1	5.4*	x	138*	0.6	182*	36
Cc1ccc(Nc2nnc(SCC3CCCCO3)s2)cc1 (configuration not stated)	1.8	12	120	0.9	5	7
CC(=O)N1N=C(c2ccc(C)cc2)OC1c1ccc(C)cc1 (configuration not stated)	1.8	-5	122	1	29	-4
CCOC(=O)c1c(C)[nH]c(C=Nc2ccc(OC)cc2)c1O	1.8	x	120	0.7	-3	26
